Experimental data from ChEMBL document CHEMBL1157264, “Hispidin derivatives from the mushroom Inonotus xeranticus and their antioxidant activity” (J Nat Prod, 2006).
Active and inactive are the calls of the source. No cut-off for these calls is given here.

Legend:
Assay type in all cases: functional
[1] = Antioxidant activity assessed as superoxide radical anion scavenging activity after 30 mins by microplate reader
Summary of the method: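 Xanthine/xanthine oxidase system: 50 mM potassium phosphate pH 7.8, 1 mM EDTA, 0.04 mM NBT, 0.18 mM xanthine, 250 mU/mL xanthine oxidase plus sample, 30 min at 37 °C in the dark. NBT-formazan read at 560 nm, background from a no-enzyme control subtracted. IC50 derived; BHA reference.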

[2] = tested on: Radical scavenging activity; experiment: Antioxidant activity assessed as DPPH radical scavenging activity for 20 mins by ELISA
Summary of the method: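 Samples in DMSO added to 150 µM DPPH in ethanol, vortexed, incubated 20 min at room temperature, absorbance read at 517 nm. Activity taken from the absorbance difference versus DMSO control; vitamin E and caffeic acid references.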

[3] = Antioxidant activity assessed as ABTS radical scavenging activity after 12 hrs by ELISA; settings: in the assay text read “after 6 mins” for “after 12 hrs”
Summary of the method: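 ABTS dissolved in water at 7 mM, reacted with 2.45 mM potassium persulfate (final) and left 12 h in the dark at room temperature to form ABTS•+. Radical solution (A734 0.700) added to samples in EtOH, absorbance read after mixing for up to 6 min. IC50 derived; vitamin E reference.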

In the case of `COc1ccc(O)c(C(C)(C)C)c1.COc1ccc(O)cc1C(C)(C)C` [BUTYLATED HYDROXYANISOLE], the IC50 [1] is reported as 10 µM.

In the case of `CC1=CC(=O)C2(O1)c1c(cc(/C=C/c3ccc(O)c(O)c3)oc1=O)OC2c1ccc(O)c(O)c1` (stereo not given) [INOSCAVIN A], the IC50 [1] is reported as 78 µM and the Activity [2] is reported as “inactive”.

VITAMIN E gave an IC50 [3] of 6 µM.

With `COC1(C)Oc2cc(/C=C/c3ccc(O)c(O)c3)oc(=O)c2/C1=C/c1ccc(O)c(O)c1` (stereo not given) [INOSCAVIN B] the IC50 [1] was 95 µM and the Activity [2] was “inactive”.

With `COC1(CC(C)=O)Oc2cc(/C=C/c3ccc(O)c(O)c3)oc(=O)c2/C1=C/c1ccc(O)c(O)c1` (stereo not given) [PHELLIGRIDIN F] the IC50 [1] was 40 µM, the IC50 [3] was 11.4 µM and the Activity [2] was “inactive”.

For `COc1cc(/C=C/c2cc3c(c(=O)o2)C2(OC(C)=CC2=O)C(c2ccc(O)c(O)c2)O3)ccc1O` (stereo not given) [METHYLINOSCAVIN A], the IC50 [1] was 20 µM, the IC50 [3] was 10.7 µM and the Activity [2] was “inactive”.

For `COc1cc(/C=C/c2cc3c(c(=O)o2)/C(=C/c2ccc(O)c(O)c2)C(C)(OC)O3)ccc1O` (stereo not given) [METHYLINOSCAVIN B], the IC50 [1] was 38 µM, the IC50 [3] was 13.1 µM and the Activity [2] was “inactive”.
